Source: ChEMBL document CHEMBL4004796, “Exploring the Bioactive Terpenoid Content of an Algerian Plant of the Genus Pulicaria: The ent-Series of Asteriscunolides” (J Nat Prod, 2017)

Tests used:
Assay type in all cases: functional
[1] = Antiinflammatory activity assessed as inhibition of heat-induced albumin denaturation at 0.5 uM after 20 mins by spectrophotometric method relative to control
In short: (§1)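 Bovine albumin fraction as a 1% aqueous solution, with test agent at 0.5−10 μM, adjusted to pH 6.3 with 1 N HCl. Incubated 20 min at 37 °C, then heated 20 min at 51 °C. After cooling, turbidity read at 660 nm. % inhibition = [(A0 − A1)/A0] × 100 versus control absorbance. Diclofenac sodium as reference.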

[2] = Antiinflammatory activity assessed as inhibition of heat-induced albumin denaturation at 1 uM after 20 mins by spectrophotometric method relative to control; in short: as §1
[3] = Antiinflammatory activity assessed as inhibition of heat-induced albumin denaturation at 5 uM after 20 mins by spectrophotometric method relative to control; in short: as §1
[4] = Antiinflammatory activity assessed as inhibition of heat-induced albumin denaturation at 10 uM after 20 mins by spectrophotometric method relative to control; in short: as §1
[5] = Antiinflammatory activity assessed as inhibition of heat-induced albumin denaturation after 20 mins by spectrophotometric method; in short: as §1
[6] = system: Rattus norvegicus; assay: Antiinflammatory activity in Wistar rat assessed as inhibition of carrageenan-induced paw edema at 10 mg/kg, po preincubated for 1 hr followed by carrageenan challenge measured at 1 hr by plethysmometer relative to control
In short: (§2)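 Adult male albino Wistar animals, 25−30 g, in groups of five, 25 ± 2 °C, 12 h light/dark. Oral dosing, with PBS vehicle for controls. One hour later, 0.1 mL of 1% carrageenan was injected subplantar into the left hind paw. Paw volume was read by plethysmometer at 1, 2, 3 and 4 h relative to pre-injection. % inhibition = [(D0 − Dt)/D0] × 100 versus control group mean at each time. Mean ± SD, n = 5, Student's test.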

[7] = system: Rattus norvegicus; assay: Antiinflammatory activity in Wistar rat assessed as inhibition of carrageenan-induced paw edema at 10 mg/kg, po preincubated for 1 hr followed by carrageenan challenge measured at 2 hrs by plethysmometer relative to control; in short: as §2
[8] = system: Rattus norvegicus; assay: Antiinflammatory activity in Wistar rat assessed as inhibition of carrageenan-induced paw edema at 10 mg/kg, po preincubated for 1 hr followed by carrageenan challenge measured at 3 hrs by plethysmometer relative to control; in short: as §2
[9] = system: Rattus norvegicus; assay: Antiinflammatory activity in Wistar rat assessed as inhibition of carrageenan-induced paw edema at 10 mg/kg, po preincubated for 1 hr followed by carrageenan challenge measured at 4 hrs by plethysmometer relative to control; in short: as §2

IC50 [5]	Structure (SMILES)	inhibition [1]	inhibition [2]	inhibition [3]	inhibition [4]	inhibition in vivo at 10 mg/kg [6]	inhibition in vivo at 10 mg/kg [7]	inhibition in vivo at 10 mg/kg [8]	inhibition in vivo at 10 mg/kg [9]
23.8 µM	C/C1=C/CCC2=C[C@@H](OC2=O)C(C)(C)/C=C\C1=O	15.5%	22.6%	32.9%	44.4%				
4.14 µM	O=C(O)Cc1ccccc1Nc1c(Cl)cccc1Cl [DICLOFENAC SODIUM]	22.6%	31.8%	41.7%	70.2%	64.9%	71.5%	73.7%	78.6%
220 µM	COC(=O)/C1=C\CC(C)(C)/C=C/C(=O)C(C)CCC1 (single isomer, unassigned; (-))	8.73%	16.7%	24.6%					
